Data as given in ChEMBL document CHEMBL4354800, “Amphiphilic nebramine-based hybrids Rescue legacy antibiotics from intrinsic resistance in multidrug-resistant Gram-negative bacilli” (Eur J Med Chem, 2019).

Key:
[1] = tested on: Pseudomonas aeruginosa; test: Synergistic antibacterial activity against wild type Pseudomonas aeruginosa PAO1 assessed as fractional inhibitory concentration index in presence of moxifloxacin incubated for 18 hrs by broth microdilution method; format: functional
Summary of the method: (§1)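 Checkerboard synergy assay. Antibiotic and adjuvant in twofold dilutions in Mueller-Hinton broth. Inoculum 5 × 10^5 CFU/mL from a 0.5 McFarland suspension, 18 h at 37 °C, MIC read by turbidity and confirmed at 590 nm. FIC = MIC in combination / MIC alone for each agent, FICI = sum. Interpreted as ≤0.5 synergy, 0.5–4 no interaction, >4 antagonism.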

[2] = tested on: Pseudomonas aeruginosa; test: Antimicrobial activity against MDR/XDR Pseudomonas aeruginosa isolate 100036 harboring GyrA Thr83Ile mutant incubated for 18 hrs by broth microdilution method; format: functional; conditions: isolate 100036, 18 h
Summary of the method: (§2)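 Broth microdilution per CLSI: overnight cultures set to 0.5 McFarland in saline, diluted 1:50 in Mueller-Hinton broth to a final 5 × 10^5 CFU/mL, added to 2-fold serial dilutions, incubated 18 h at 37 °C; MIC is the lowest concentration without visible turbidity, confirmed at 590 nm.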

[3] = tested on: Pseudomonas aeruginosa; test: Antimicrobial activity against MDR/XDR Pseudomonas aeruginosa isolate PA262-101856 harboring GyrA Thr83Ile mutant incubated for 18 hrs by broth microdilution method; format: functional; conditions: isolate PA262-101856, 18 h; summary of the method: as §2
[4] = tested on: Pseudomonas aeruginosa; test: Antimicrobial activity against MDR/XDR Pseudomonas aeruginosa isolate 91433 devoid of GyrA Thr83Ile mutant incubated for 18 hrs by broth microdilution method; format: functional; conditions: isolate 91433, 18 h; summary of the method: as §2
[5] = tested on: Pseudomonas aeruginosa; test: Antimicrobial activity against MDR/XDR Pseudomonas aeruginosa isolate 101243 devoid of GyrA Thr83Ile mutant incubated for 18 hrs by broth microdilution method; format: functional; conditions: isolate 101243, 18 h; summary of the method: as §2
[6] = tested on: Pseudomonas aeruginosa; test: Synergistic antibacterial activity against MDR/XDR Pseudomonas aeruginosa isolate PA262-101856 harboring GyrA T83I mutant assessed as fractional inhibitory concentration index in presence of moxifloxacin incubated for 18 hrs by broth microdilution method; format: functional; summary of the method: as §1
[7] = tested on: Pseudomonas aeruginosa; test: Synergistic antibacterial activity against MDR/XDR Pseudomonas aeruginosa isolate PA262-101856 harboring GyrA T83I mutant assessed as fractional inhibitory concentration index in presence of ciprofloxacin incubated for 18 hrs by broth microdilution method; format: functional; summary of the method: as §1
[8] = tested on: Pseudomonas aeruginosa; test: Synergistic antibacterial activity against MDR/XDR Pseudomonas aeruginosa isolate 100036 harboring GyrA T83I mutant assessed as fractional inhibitory concentration index in presence of moxifloxacin incubated for 18 hrs by broth microdilution method; format: functional; summary of the method: as §1
[9] = tested on: Pseudomonas aeruginosa; test: Synergistic antibacterial activity against MDR/XDR Pseudomonas aeruginosa isolate 100036 harboring GyrA T83I mutant assessed as fractional inhibitory concentration index in presence of ciprofloxacin incubated for 18 hrs by broth microdilution method; format: functional; summary of the method: as §1
[10] = tested on: Pseudomonas aeruginosa; test: Synergistic antibacterial activity against MDR/XDR Pseudomonas aeruginosa isolate 101885 harboring GyrA T83I mutant assessed as fractional inhibitory concentration index in presence of moxifloxacin incubated for 18 hrs by broth microdilution method; format: functional; summary of the method: as §1
[11] = tested on: Pseudomonas aeruginosa; test: Synergistic antibacterial activity against MDR/XDR Pseudomonas aeruginosa isolate PA259-96918 harboring GyrA T83I mutant assessed as fractional inhibitory concentration index in presence of moxifloxacin incubated for 18 hrs by broth microdilution method; format: functional; summary of the method: as §1
[12] = tested on: Pseudomonas aeruginosa; test: Synergistic antibacterial activity against MDR/XDR Pseudomonas aeruginosa isolate 101243 devoid of GyrA T83I mutant assessed as fractional inhibitory concentration index in presence of ciprofloxacin incubated for 18 hrs by broth microdilution method; format: functional; summary of the method: as §1
[13] = tested on: Pseudomonas aeruginosa; test: Synergistic antibacterial activity against MDR/XDR Pseudomonas aeruginosa isolate PA262-101856 harboring GyrA T83I mutant assessed as fractional inhibitory concentration index in presence of minocycline incubated for 18 hrs by broth microdilution method; format: functional; summary of the method: as §1
[14] = tested on: Pseudomonas aeruginosa; test: Synergistic antibacterial activity against MDR/XDR Pseudomonas aeruginosa isolate PA260-97103 harboring GyrA T83I mutant assessed as fractional inhibitory concentration index in presence of minocycline incubated for 18 hrs by broth microdilution method; format: functional; summary of the method: as §1
[15] = tested on: Pseudomonas aeruginosa; test: Synergistic antibacterial activity against MDR/XDR Pseudomonas aeruginosa isolate 100036 harboring GyrA T83I mutant assessed as fractional inhibitory concentration index in presence of minocycline incubated for 18 hrs by broth microdilution method; format: functional; summary of the method: as §1
[16] = tested on: Pseudomonas aeruginosa; test: Synergistic antibacterial activity against MDR/XDR Pseudomonas aeruginosa isolate 91433 devoid of GyrA T83I mutant assessed as fractional inhibitory concentration index in presence of minocycline incubated for 18 hrs by broth microdilution method; format: functional; summary of the method: as §1
[17] = tested on: Pseudomonas aeruginosa; test: Synergistic antibacterial activity against MDR/XDR Pseudomonas aeruginosa isolate 101243 devoid of GyrA T83I mutant assessed as fractional inhibitory concentration index in presence of minocycline incubated for 18 hrs by broth microdilution method; format: functional; summary of the method: as §1
[18] = tested on: Pseudomonas aeruginosa; test: Synergistic antibacterial activity against MDR/XDR Pseudomonas aeruginosa isolate 100036 harboring T83I mutant assessed as fractional inhibitory concentration index in presence of rifampicin incubated for 18 hrs by broth microdilution method; format: functional; summary of the method: as §1
[19] = tested on: Pseudomonas aeruginosa; test: Synergistic antibacterial activity against MDR/XDR Pseudomonas aeruginosa isolate 101885 harboring T83I mutant assessed as fractional inhibitory concentration index in presence of rifampicin incubated for 18 hrs by broth microdilution method; format: functional; summary of the method: as §1
[20] = tested on: Pseudomonas aeruginosa; test: Synergistic antibacterial activity against MDR/XDR Pseudomonas aeruginosa isolate 91433 devoid of GyrA T83I mutant assessed as fractional inhibitory concentration index in presence of rifampicin incubated for 18 hrs by broth microdilution method; format: functional; summary of the method: as §1
[21] = tested on: Pseudomonas aeruginosa; test: Synergistic antibacterial activity against MDR/XDR Pseudomonas aeruginosa isolate PA264-104354 harboring GyrA T83I mutant assessed as fractional inhibitory concentration index in presence of minocycline incubated for 18 hrs by broth microdilution method; format: functional; summary of the method: as §1
[22] = tested on: Pseudomonas aeruginosa; test: Synergistic antibacterial activity against MDR/XDR Pseudomonas aeruginosa isolate PA264-104354 harboring T83I mutant assessed as fractional inhibitory concentration index in presence of rifampicin incubated for 18 hrs by broth microdilution method; format: functional; summary of the method: as §1
[23] = tested on: Enterobacter cloacae; test: Antimicrobial activity against Enterobacter cloacae 117029 incubated for 18 hrs by broth dilution method; format: functional; conditions: Enterobacter cloacae, 117029, 18 h
Summary of the method: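 CLSI broth microdilution. Overnight cultures were adjusted to 0.5 McFarland in saline, diluted 1:50 in Mueller-Hinton broth, and inoculated at a final 5 × 10^5 CFU/mL. Compounds were tested as 2-fold serial dilutions and incubated 18 h at 37 °C. MIC was the lowest concentration with no visible turbidity, confirmed by absorbance at 590 nm.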

[24] = tested on: HepG2; test: Cytotoxicity against human HepG2 cells at 50 uM incubated for 48 hrs in presence of 50 uM rifampicin by PrestoBlue dye based fluorescence assay; format: cell-based; conditions: hepg2, 48 h
[25] = tested on: HEK293; test: Cytotoxicity against HEK293 cells at 50 uM incubated for 48 hrs in presence of 50 uM rifampicin by PrestoBlue dye based fluorescence assay; format: cell-based; conditions: human, hek293, 48 h

Compound | fractional inhibitory concentration index (FICI) [1] | MIC [2] [µg/mL] | MIC [3] [µg/mL] | MIC [4] [µg/mL] | MIC [5] [µg/mL] | fractional inhibitory concentration index (FICI) [6] | fractional inhibitory concentration index (FICI) [7] | fractional inhibitory concentration index (FICI) [8] | fractional inhibitory concentration index (FICI) [9] | fractional inhibitory concentration index (FICI) [10] | fractional inhibitory concentration index (FICI) [11] | fractional inhibitory concentration index (FICI) [12] | fractional inhibitory concentration index (FICI) [13] | fractional inhibitory concentration index (FICI) [14] | fractional inhibitory concentration index (FICI) [15] | fractional inhibitory concentration index (FICI) [16] | fractional inhibitory concentration index (FICI) [17] | fractional inhibitory concentration index (FICI) [18] | fractional inhibitory concentration index (FICI) [19] | fractional inhibitory concentration index (FICI) [20] | other results
Cl.Cl.Cl.Cl.Cl.Cl.NC[C@H]1O[C@H](O[C@H]2[C@H](OCCCCCCCCCCN3CCN(Cc4cccc5ccccc45)CC3)[C@@H](O)[C@H](N)C[C@@H]2N)[C@H](N)C[C@@H]1O | 0.05 | > 512 | 512 | 32 | 512 | 0.09 | 0.13 | 0.063 - 0.07 | 0.125 - 0.133 | 0.07 | 0.016 - 0.023 | 0.16 | 0.04 | 0.09 | 0.031 - 0.033 | 0.19 | 0.09 | 0.004 - 0.012 | 0.02 | 0.5 | 
Cl.Cl.Cl.Cl.Cl.NC[C@H]1O[C@H](O[C@H]2[C@H](OCCCCCCCCCCCCN3CCN(c4cc5c(cc4F)c(=O)c(C(=O)O)cn5C4CC4)CC3)[C@@H](O)[C@H](N)C[C@@H]2N)[C@H](N)C[C@@H]1O |  |  |  |  |  |  |  |  |  |  |  |  |  |  |  |  |  |  |  |  | fractional inhibitory concentration index (FICI) [21]: 0.039; fractional inhibitory concentration index (FICI) [22]: 0.039; MIC [23]: 32 µg/mL; Activity [24]: Non-Toxic; Activity [25]: Non-Toxic
COc1c(N2C[C@@H]3CCCN(CCCCCCCCCCCCO[C@@H]4[C@@H](O)[C@H](N)C[C@H](N)[C@H]4O[C@H]4O[C@H](CN)[C@@H](O)C[C@H]4N)[C@@H]3C2)c(F)cc2c(=O)c(C(=O)O)cn(C3CC3)c12.Cl.Cl.Cl.Cl.Cl | 0.25 | 128 | > 256 | 32 | 64 | 0.13 - 0.16 | 0.25 - 0.28 | 0.08 | 0.56 | 0.25 | 0.06 - 0.07 | 0.25 | 0.03 - 0.05 | 0.09 | 0.06 | 0.19 | 0.13 | 0.01 | 0.05 | 0.16 | fractional inhibitory concentration index (FICI) [21]: 0.05; fractional inhibitory concentration index (FICI) [22]: 0.02; MIC [23]: 32 µg/mL; Activity [24]: Non-Toxic; Activity [25]: Non-Toxic
